Assays:
human intestinal tissue = human intestinal tissue / human in vivo; cited from earlier work
human iPS-IECMs [1] = assay: Determination of Fg value; format: in vitro ADME; settings: 3 μM MDZ apical, 60-minute incubation
Method in brief: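 Monolayers on inserts were preincubated 10 min at 37°C in HBSS with 10 mM HEPES, pH 7.4. Apical: 3 μM midazolam in HBSS; basolateral: HBSS with 0.1% DMSO. After 60 min at 37°C, both chambers and the twice-washed cells were collected into acetonitrile/ethanol (7:3) with candesartan internal standard. Midazolam and 1′-OH midazolam were quantified by UPLC-MS/MS. Fg was derived from summed metabolite across all compartments plus basolateral and cellular midazolam.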

human iPS-IECMs [2] = assay: LY permeability test across human iPS-IECMs; format: in vitro ADME; settings: Ad-LacZ- and Ad-TF-transduced cells; apical to basolateral; 60 μM LY, 70 min, 37°C

Compound | Fg (fraction passing the gut wall) (human intestinal tissue) | Fg (fraction passing the gut wall) (human iPS-IECMs [1]) | Lucifer yellow (LY) Papp (human iPS-IECMs [2])
Cc1ncc2n1-c1ccc(Cl)cc1C(c1ccccc1F)=NC2 [MDZ, midazolam] | 0.57 | 0.73 | –
LY CH Dipotassium Salt | – | – | approximately 0.44 ×10^–6 cm/s

Reference: article PMC6722387 (Cellular and Molecular Gastroenterology and Hepatology, 2019)
